Assay [1] is described as follows: inhibitors of TNFa-induced NFkB p65 translocation, primary screen, imaging, HUVEC, MLSMR starter and 10KST1 sets (AID 438;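 active means inhibition above 20% together with a positive visual image hit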;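 further: compound added about 3h40 before a 20 min TNFalpha stimulation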;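 on inhibition: signal is the nuclear over cytoplasmic p65 intensity ratio per well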). The note with it: HUVEC TNFa-induced p65 nuclear translocation; cell count: measured here: nuclei count (cytotoxicity indicator), at 2.08 µM; inhibition: at 2 µM, stronger effect = higher value, 0% TNFa-plus-vehicle, 100% no-TNFa wells.
The nature of assay [2]: endothelial E-selectin expression blockers – imaging, HUVEC, immunofluorescence, MLSMR starter and 10KST1 sets, primary screen (AID 487;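 active means visually confirmed hit in the image check and inhibition above 20%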;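 on inhibition: signal is fraction of cell area covered by stained E-selectin grains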;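 on nuclei count: 100% = median nuclei count of all wells on the same plate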). The note with it: HUVEC TNFalpha-induced E-selectin immunofluorescence imaging, at 2 µM; inhibition: stronger effect = higher value; nuclei count: measured here: cell number, toxicity.
Assay [3] in a line: Primary imaging screen for DUSP6 inhibitors that restore phospho-Erk in transfected HeLa cells, chemical complementation (AID 609;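 active means compounds giving at least 50% inhibition in the cell-based MKP-3 phosphatase rescue imaging test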;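 on inhibition: phospho-Erk level distribution per well compared with pooled transfected vehicle control wells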). The note with it: HeLa MKP-3 transfected, phospho-Erk imaging KS statistic, at 10 µM, cells stimulated with TPA for 15 min.
Assay [4] has as its target Dual specificity protein phosphatase 6 (Homo sapiens) (UniProt Q16828). The description is as above. The settings on record: HeLa MKP-3 transfected, phospho-Erk imaging KS statistic; at 10 µM; stronger effect = higher value; cells stimulated with TPA for 15 min.
For assay [5], the target named is Voltage-gated potassium channel subunit beta-2 (Rattus norvegicus) (UniProt P62483). Put plainly: inhibitors of rat Kvbeta2 reductase activity – biochemical, NADPH fluorescence, primary screen (AID 622;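 active means fluorescence slope higher than the sample average by over 3 SD, cut at about -0.22 in these data, passing the limit was not always enough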;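 further: slope of raw intensity against log time taken from 70 to 1610 s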). The note with it: recombinant KvBeta, 4-cyanobenzaldehyde reduction, at 10 µM, stronger effect = higher value.
Voltage-gated potassium channel subunit beta-2 (Rattus norvegicus), sequence (P62483 whole entry, looked up): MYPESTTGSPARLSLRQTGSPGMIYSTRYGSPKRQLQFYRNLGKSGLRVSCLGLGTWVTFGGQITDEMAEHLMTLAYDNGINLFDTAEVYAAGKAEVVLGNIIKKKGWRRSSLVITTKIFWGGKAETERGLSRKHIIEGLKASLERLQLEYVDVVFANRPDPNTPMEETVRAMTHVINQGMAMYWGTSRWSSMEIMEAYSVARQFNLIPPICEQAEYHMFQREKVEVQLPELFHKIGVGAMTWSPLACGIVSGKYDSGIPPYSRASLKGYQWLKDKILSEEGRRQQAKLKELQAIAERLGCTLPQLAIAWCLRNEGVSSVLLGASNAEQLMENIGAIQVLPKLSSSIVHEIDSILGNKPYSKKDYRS
The target is the same in assay [6]. In words: enhancers of rat Kvbeta2 NADPH turnover – biochemical, NADPH fluorescence, primary screen (AID 623).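 Further: fluorescence intensity change per second fitted from 20 to 320 s.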 The note with it: Recombinant KvBeta, NADPH fluorescence decrease slope, 10 min; at 10 µM; stronger effect = lower value.
The target in assay [7] is Muscarinic acetylcholine receptor M4 (Homo sapiens) (UniProt P08173). In words: M4-linked GIRK flux change, two-sided – cell-based, HEK293 M4/GIRK, thallium flux, BTC-AM, M4 allosteric agonist project, primary screen (AID 625;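 active means fluorescence slope after compound addition differing from the mean of all tested samples at 99.7% confidence, mostly higher but some lower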;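 further: thallium influx through GIRK channels coupled to M4 in HEK293 cells with BTC-AM dye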). The note with it: at 10 µM, actives lie on both sides. In short, it runs like this: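 Material: HEK293 cells with M4 receptor and GIRK channels; Times: cells overnight at 37 °C, BTC-AM loading 1 h, reads 2 min total; Technique: kinetic BTC-AM fluorescence sampled at 1 Hz, 10 s pre-addition baseline; Read-out basis: slope over 15–24 s of trace normalized to starting intensity; Controls: carbachol positive, DMSO negative.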
Muscarinic acetylcholine receptor M4 (Homo sapiens), sequence (P08173 whole entry, looked up): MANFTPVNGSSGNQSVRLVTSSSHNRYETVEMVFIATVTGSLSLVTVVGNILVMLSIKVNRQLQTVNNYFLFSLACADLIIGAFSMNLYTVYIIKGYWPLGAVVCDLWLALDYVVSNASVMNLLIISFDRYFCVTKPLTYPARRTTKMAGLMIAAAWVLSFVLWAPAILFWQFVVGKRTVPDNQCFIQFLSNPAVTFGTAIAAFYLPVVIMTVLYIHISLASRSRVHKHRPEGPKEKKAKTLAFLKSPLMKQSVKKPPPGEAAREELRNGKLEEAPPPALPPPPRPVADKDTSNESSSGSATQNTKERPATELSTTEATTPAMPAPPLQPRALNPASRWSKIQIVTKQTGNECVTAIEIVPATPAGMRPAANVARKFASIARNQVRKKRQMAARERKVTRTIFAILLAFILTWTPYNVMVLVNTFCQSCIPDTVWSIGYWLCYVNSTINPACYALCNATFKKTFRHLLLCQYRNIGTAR

A short description of assay [8]: inhibitors of larval lipid processing in zebrafish, primary screen, whole organism, PED6 fluorescence, gall bladder and intestine (AID 686;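 active means a full or partial loss of lipid-probe fluorescence in the fish gall bladder, intestine or both, judged by eye; inactive means no fluorescence loss, or compound toxic to the fish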;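 further: larvae 5 to 7 days old with five fish per well; signal comes from phospholipase A2 cleavage of quenched PED6 carried via bile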). The settings on record: Zebrafish larvae PED6 lipid processing, fluorescence scoring; screened at 20 µM (by protocol). Put shortly: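 Incubation: overnight exposure of larvae to compound plus PED6 / Test system: live zebrafish larvae aged 5-7 days, whole organism / Amount: 5 larvae per well / Read-out basis: visual per-well fluorescence inhibition score / Signal: visual fluorescence microscopy scoring of gall bladder, gut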

Assay [9] is described as follows: loss of swimming-algae plug formation – whole organism, Chlamydomonas reinhardtii, WT vs cilia-less mutant, absorbance, 96-well, primary screen (AID 463189;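 active means inhibition at or above 50% relative to wild type and mutant plate controls; inactive means inhibition below 50%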;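 further: 0% = wild type cc124 cells in DMSO and 100% = ciliumless bld1 mutant cells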). The settings on record: Chlamydomonas reinhardtii gravitaxis, OD600 absorbance, 2 days; at 10 µM; stronger effect = higher value.
The mark [10] stands for this setting: measured here: cell density z-score.
[11] abbreviates: measured here: nuclear c-Myc green intensity z-score.
[12] abbreviates: measured here: nuclear pErk red intensity z-score, stronger effect = higher value.

The structures appear in SMILES notation. Activity calls are given as the source filed them.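 How the source made its calls, unless noted: active means NADPH fluorescence slope more negative than the mean of all samples by about 3 SD, 99.7% confidence; inactive means the rest.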

Here are results for 7 compounds from PubChem BioAssay.

Dual specificity protein phosphatase 6 (Homo sapiens), sequence (Q16828 whole entry, looked up): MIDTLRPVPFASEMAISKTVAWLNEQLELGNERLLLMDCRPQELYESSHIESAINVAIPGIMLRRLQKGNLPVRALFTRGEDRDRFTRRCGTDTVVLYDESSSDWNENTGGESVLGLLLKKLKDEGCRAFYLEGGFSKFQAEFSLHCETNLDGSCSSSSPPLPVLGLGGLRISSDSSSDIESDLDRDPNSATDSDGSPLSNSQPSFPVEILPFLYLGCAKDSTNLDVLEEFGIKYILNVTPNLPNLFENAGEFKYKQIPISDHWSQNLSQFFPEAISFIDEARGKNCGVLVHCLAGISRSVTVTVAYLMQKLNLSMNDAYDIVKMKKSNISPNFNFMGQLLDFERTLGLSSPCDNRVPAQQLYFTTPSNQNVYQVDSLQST

On to `COc1cc(C2Nc3cccc4cccc(c34)N2)cc(OC)c1OC(C)=O`, for which the cell count in [1] was 498. Further, the inhibition is -3.5% (inactive) in assay [1], -2.1% (inactive) in [2], -2.59% (inactive) in [4] and 17.1% (inactive) in assay [9]. In assay [2], this compound returned a nuclei count of 85.3%. For the same compound, the z-score is 0.65 in assay [3] (setting [10]), -1.19 in assay [3] (setting [11]) and 0.407 in [3] (setting [12]). Moreover, the fluorescence slope in [5] is -0.474 (inactive); in [7], 0.00327 (inactive). For the same compound, the NADPH fluorescence slope in assay [6] is 7.8e-06 (inactive). In assay [8], the outcome was inactive.
With `COc1cccc(Cn2c(NCc3ccccn3)nc3c2c(=O)n(C)c(=O)n3C)c1`, the cell count in assay [1] worked out at 694. In addition, the inhibition in [1] is -20.9% (inactive); in assay [2] it was -199% (inactive); in assay [4], 17.8% (inactive); in assay [9], 4.17% (inactive). The compound further registered a nuclei count in assay [2] of 189%. Moreover, the z-score in [3] (setting [10]) is 0.955; in assay [3] (setting [11]), -1.34; in assay [3] (setting [12]), -0.0315. Also, the fluorescence slope was -0.5 (inactive) in assay [5] and 0.00592 (inactive) in assay [7]. The NADPH fluorescence slope in assay [6] is -7.9e-05 (inactive). The outcome in assay [8] was inactive.
In the case of `Cn1c(=O)c2c3c(sc2n2c(SCC(=O)c4ccccc4)nnc12)COC(C)(C)C3`, in assay [1], the cell count was 532. Further, the inhibition was -12.7% (inactive) in assay [1], 44.5% (inactive) in [2], 9.07% (inactive) in assay [4] and 35.1% (inactive) in assay [9]. The compound further came in with a nuclei count in [2] of 48.5%. For the same compound, the z-score in assay [3] (setting [10]) is 0.653; in assay [3] (setting [11]) it was -0.107; in [3] (setting [12]), -0.293. The fluorescence slope is -0.511 (inactive) in [5] and 0.00374 (inactive) in assay [7]. Further, the NADPH fluorescence slope in assay [6] is 1.2e-05 (inactive). In assay [8], the result was inactive.
Turning to `CC1(C)Cc2c(c(-c3ccccc3Cl)[nH]c(=O)c2C#N)CO1`, in [1], the cell count stood at 591. Moreover, the inhibition in assay [1] is 5.7% (inactive); in assay [2], -106% (inactive); in assay [4], 11.9% (inactive); in [9], 20.5% (inactive). The nuclei count in [2] came to 134%. Also, the z-score is 0.999 in assay [3] (setting [10]), -0.743 in [3] (setting [11]) and 0.0604 in assay [3] (setting [12]). The fluorescence slope was -0.384 (inactive) in assay [5] and 0.00508 (inactive) in [7]. Also, the NADPH fluorescence slope in [6] is -2.7e-05 (inactive). Also, the compound was called inactive in [8].
Regarding `CCCOC(=O)CSC1=C(C#N)C(c2ccc3c(c2)OCO3)CC(=O)N1` (stereo unspecified), the cell count in assay [1] is 674. For the same compound, the inhibition in assay [1] was -6.1% (inactive); in [2], -91.1% (inactive); in [4], -7.86% (inactive); in assay [9], 6.85% (inactive). The nuclei count in assay [2] came out at 161%. Further, the values for the z-score in assay [3] (setting [10]), in assay [3] (setting [11]) and in assay [3] (setting [12]) were 0.796, -0.679 and -1.26, respectively. Further, the fluorescence slope in [5] is -0.487 (inactive); in [7] it was 0.00536 (inactive). Moreover, in assay [6], the NADPH fluorescence slope is -6.2e-05 (inactive). Further, in [8], the call was inactive.
Take `Nc1nc2n(n1)C(c1ccc(F)cc1)CC(c1ccc(F)cc1)N2` (stereo unspecified): the cell count in [1] is 346. Moreover, the inhibition in assay [1] is -13.8% (inactive); in assay [2], -43.3% (inactive); in assay [4], 5.65% (inactive); in assay [9], 19.7% (inactive). Also, in assay [2], the nuclei count was 97%. For the same compound, the z-score is -0.282 in assay [3] (setting [10]), 0.742 in [3] (setting [11]) and -0.273 in [3] (setting [12]). In addition, the fluorescence slope in assay [5] is -0.457 (inactive); in assay [7] it was 0.00499 (inactive). For the same compound, the NADPH fluorescence slope in assay [6] is -5.2e-05 (inactive). The compound was classed as inactive in assay [8].
With `NC(=O)C1CCN(CCC(=O)Nc2ccc(Br)cc2)CC1`, the cell count in [1] worked out at 619. The inhibition was -14.3% (inactive) in [1], -30.8% (inactive) in [2], 7.42% (inactive) in assay [4] and 44% (inactive) in assay [9]. In addition, in assay [2], the nuclei count stood at 163%. The z-score in assay [3] (setting [10]) is 0.663; in assay [3] (setting [11]), -1.51; in assay [3] (setting [12]) it was 0.0444. The values for the fluorescence slope in assay [5] and in assay [7] were -0.426 (inactive) and 0.00492 (inactive), respectively. Moreover, the NADPH fluorescence slope in assay [6] is -5.4e-05 (inactive). Further, the call in [8] was inactive.

In general, inhibition refers to the change of the read-out against control, counted positive when it falls.
